Experimental data as given in publication PMC12086819 (RSC Advances, 2025).
Entries after “also recorded” stand apart in the source; their conditions may differ. Read-outs that look alike come from different tables or passages of the source.

How the values were obtained:
NIH-3T3 cells = assay: MTT cytotoxicity assay in non-cancerous NIH-3T3 cells; assay type: cell-based, mouse; conditions: for IC50: Mus musculus; for cytotoxic effect on non-cancerous NIH-3T3 cells (in words): NIH-3T3 mouse embryonic fibroblast, treatment up to 48 h
Procedure, shortened: (§1)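 Cells (A549 or NIH-3T3) were seeded at 5 × 10^3 per well and grown 24 h at 37 °C, 5% CO2, then given increasing concentrations for 24 h and 48 h. DMSO/medium served as negative control and cisplatin as standard. MTT (5 mg mL−1 stock) was added for 4 h at 37 °C, formazan was dissolved in DMSO, and A595 was read. Triplicate means were used; IC50 came from dose–response inhibition curves.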

A549 cells [1] = assay: MTT cytotoxicity assay against the A549 lung cancer cell line; assay type: cell-based, human; conditions: for cytotoxic activity compared with cisplatin: MTT
Procedure, shortened: as §1

A549 cells [2] = assay: Intracellular ROS generation; assay type: cell-based, human; conditions: IC50 concentrations, DCFH-DA, 0-24 h
Procedure, shortened: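 Cells were seeded at 3.0 × 10^4 cells per mL in 24-well plates for 24 h, then dosed at 24 h IC50 concentrations with added 100 μM H2O2 solution. After 10 μM DCFH-DA solution was added, plates were held 10 min in the dark. DCF fluorescence (ex 488/em 510 nm) was read at 0, 2, 4, 6, 8, 12 and 24 h and expressed as fold change versus untreated control. Triplicates, mean ± SD.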

A549 cells [3] = assay: AO/EB and Hoechst 33258 staining assay; assay type: cell-based, human; conditions: A549 cells treated at respective IC50 concentration, 24 h and 48 h
Procedure, shortened: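 A549 cells were seeded at 5 × 10^4 per well and grown 24 h at 37 °C, 5% CO2, then exposed at the respective IC50 concentration for 24 h and 48 h, alongside untreated and cisplatin controls. Staining used either AO/EB solution (100 μg per mL each) or Hoechst 33258 solution (100 μg per mL). Cells were examined and counted by fluorescence microscopy within 20 min.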

[4] = NIH3T3, 24 h, read-out: IC50 at 24 h
[5] = NIH3T3, 48 h, read-out: IC50 at 48 h

Structure (SMILES)	IC50 (NIH-3T3 cells; [4]) [µM]	IC50 (NIH-3T3 cells; [5]) [µM]	cytotoxic activity compared with cisplatin (A549 cells [1])	DCF fluorescent intensity compared with the untreated control group (A549 cells [2])	cytotoxic effect on non-cancerous NIH-3T3 cells (in words) (NIH-3T3 cells)	apoptosis induction (AO/EB and Hoechst staining) (A549 cells [3])	fold higher activity at 48 h than at 24 h (A549 cells [1]; IC50 at 48 h vs 24 h) [fold]	reduction in cell viability (A549 cells [1]; at 24 and 48 h)
Cc1cc(C)c(C2C3CCCN3C3(C(=O)Nc4ccccc43)C2C(=O)c2ccc(F)cc2)c(C)c1 (stereo not drawn) [5b, 2′-(4-Fluorobenzoyl)-1′-mesityl-1′,2′,5′,6′,7′,7a′-hexahydrospiro[indoline-3,3′-pyrrolizin]-2-one]	> 100	69.9 ± 1.3	better activity than cisplatin					
Cc1cc(C)c(C2CN(C)C3(C(=O)Nc4ccccc43)C2C(=O)c2ccc(F)cc2)c(C)c1 (stereo not drawn) [4b, 3′-(4-Fluorobenzoyl)-4′-mesityl-1′-methylspiro[indoline-3,2′-pyrrolidin]-2-one]	> 100	32.8 ± 5.95		Not much difference				
Cc1ccc(C(=O)C2C(c3c(C)cc(C)cc3C)C3CCCN3C23C(=O)Nc2ccccc23)cc1 (stereo not drawn) [5e, 1′-Mesityl-2′-(4-methylbenzoyl)-1′,2′,5′,6′,7′,7a′-hexahydrospiro[indoline-3,3′-pyrrolizin]-2-one]	> 100	> 100		Not much difference	non-cytotoxic; also recorded: no cytotoxic effects	higher number of early and late apoptotic cells; also recorded: apoptosis-inducing capabilities		
Cc1cc(C)c(C2CN(C)C3(C(=O)Nc4ccccc43)C2C(=O)c2ccc(Cl)cc2)c(C)c1 (stereo not drawn) [4c, 3′-(4-Chlorobenzoyl)-4′-mesityl-1′-methylspiro[indoline-3,2′-pyrrolidin]-2-one]	> 100	> 100	better activity than cisplatin					
Cc1cccc(C(=O)C2C(c3c(C)cc(C)cc3C)C3CCCN3C23C(=O)Nc2ccccc23)c1 (stereo not drawn) [5g, 1′-Mesityl-2′-(3-methylbenzoyl)-1′,2′,5′,6′,7′,7a′-hexahydrospiro[indoline-3,3′-pyrrolizin]-2-one]	> 100	> 100	better activity than cisplatin					
Cc1cc(C)c(C2C3CCCN3C3(C(=O)Nc4ccccc43)C2C(=O)c2ccc(Cl)cc2)c(C)c1 (stereo not drawn) [5c, 2′-(4-Chlorobenzoyl)-1′-mesityl-1′,2′,5′,6′,7′,7a′-hexahydrospiro[indoline-3,3′-pyrrolizin]-2-one]	> 100	72.1 ± 0.95	better activity than cisplatin	Not much difference				
Cc1cccc(C(=O)C2C(c3c(C)cc(C)cc3C)CN(C)C23C(=O)Nc2ccccc23)c1 (stereo not drawn) [4g, 4′-Mesityl-1′-methyl-3′-(3-methylbenzoyl)spiro[indoline-3,2′-pyrrolidin]-2-one]	> 100	75.3 ± 0.94		Not much difference				
Cc1cc(C)c(C2C3CCCN3C3(C(=O)Nc4ccccc43)C2C(=O)c2cccc(Cl)c2)c(C)c1 (stereo not drawn) [5f, 2′-(3-Chlorobenzoyl)-1′-mesityl-1′,2′,5′,6′,7′,7a′-hexahydrospiro[indoline-3,3′-pyrrolizin]-2-one]	> 100	> 100		Not much difference	non-cytotoxic; also recorded: no cytotoxic effects	higher number of early and late apoptotic cells; also recorded: apoptosis-inducing capabilities; also recorded: induces apoptosis	~13	
Cc1cc(C)c(C2CN(C)C3(C(=O)Nc4ccccc43)C2C(=O)c2ccccc2)c(C)c1 (stereo not drawn) [4a, 3′-Benzoyl-4′-mesityl-1′-methylspiro[indoline-3,2′-pyrrolidin]-2-one]	> 100	25.4 ± 3.74		Not much difference		apoptosis-inducing capabilities		
Cc1cc(C)c(C2CN(C)C3(C(=O)Nc4ccccc43)C2C(=O)c2ccc(Br)cc2)c(C)c1 (stereo not drawn) [4d, 3′-(4-Bromobenzoyl)-4′-mesityl-1′-methylspiro[indoline-3,2′-pyrrolidin]-2-one]	> 100	> 100	better activity than cisplatin					
Cc1ccc(C(=O)C2C(c3c(C)cc(C)cc3C)CN(C)C23C(=O)Nc2ccccc23)cc1 (stereo not drawn) [4e, 4′-Mesityl-1′-methyl-3′-(4-methylbenzoyl)spiro[indoline-3,2′-pyrrolidin]-2-one]	> 100	> 100	better activity than cisplatin	Not much difference				
N.N.[Cl][Pt][Cl] [Cisplatin, cisplatin, reference compound]						distinct changes as an indication of apoptosis and cell death		
Cc1cc(C)c(C2C3CCCN3C3(C(=O)Nc4ccccc43)C2C(=O)c2ccc(Br)cc2)c(C)c1 (stereo not drawn) [5d, 2′-(4-Bromobenzoyl)-1′-mesityl-1′,2′,5′,6′,7′,7a′-hexahydrospiro[indoline-3,3′-pyrrolizin]-2-one]	> 100	42.9 ± 1.51	better activity than cisplatin					
Cc1cc(C)c(C2CN(C)C3(C(=O)Nc4ccccc43)C2C(=O)c2cccc(Cl)c2)c(C)c1 (stereo not drawn) [4f, 3′-(3-Chlorobenzoyl)-4′-mesityl-1′-methylspiro[indoline-3,2′-pyrrolidin]-2-one]	> 100	> 100						No substantial reduction in cell viability
Cc1cc(C)c(C2C3CCCN3C3(C(=O)Nc4ccccc43)C2C(=O)c2ccccc2)c(C)c1 (stereo not drawn) [5a, 2′-Benzoyl-1′-mesityl-1′,2′,5′,6′,7′,7a′-hexahydrospiro[indoline-3,3′-pyrrolizin]-2-one]	> 100	72 ± 4.45	better activity than cisplatin					
